Source: ChEMBL document CHEMBL1149102, “De novo design, synthesis, and pharmacology of alpha-melanocyte stimulating hormone analogues derived from somatostatin by a hybrid approach” (J Med Chem, 2004)

How the values were obtained:
Melanocortin receptor 3 = Melanocortin receptor 3 (Rattus norvegicus, UniProt P32244); experiment: Effective concentration for maximum agonist response towards rat melanocortin 3 receptor (MC3R); No activity up to 10e-5 M; format: functional
Method in brief: (§1)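 Cells stably expressing wild-type mouse (MC3R: rat) melanocortin receptor, transfected with 4 μg CRE/β-galactosidase reporter; 5000–15 000 cells plated, incubated overnight. At 48 h post-transfection, stimulated 6 h in DMEM with 0.1 mg/mL BSA and 0.1 mM IBMX; forskolin 10^-4 M reference.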

[1] = target: Melanocyte-stimulating hormone receptor (Mus musculus, UniProt Q01727); experiment: Effective concentration for maximum agonist response towards mouse melanocortin 1 receptor (MC1R); No activity up to 10^-5 M; format: functional; method in brief: as §1
Sequence of Melanocyte-stimulating hormone receptor (Q01727 whole entry): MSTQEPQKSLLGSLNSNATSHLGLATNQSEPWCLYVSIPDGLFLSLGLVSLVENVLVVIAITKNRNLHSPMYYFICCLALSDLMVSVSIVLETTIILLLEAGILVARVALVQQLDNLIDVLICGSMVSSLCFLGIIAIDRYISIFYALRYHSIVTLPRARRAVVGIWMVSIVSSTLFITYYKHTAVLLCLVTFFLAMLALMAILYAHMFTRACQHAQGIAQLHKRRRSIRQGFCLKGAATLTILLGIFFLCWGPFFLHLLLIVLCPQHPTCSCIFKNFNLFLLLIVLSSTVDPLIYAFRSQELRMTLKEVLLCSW

Melanocortin receptor 5 = Melanocortin receptor 5 (Mus musculus, UniProt P41149); experiment: Effective concentration for maximum agonist response towards mouse melanocortin 5 receptor (MC5R); No activity up to 10^-5 M; format: functional; method in brief: as §1
Sequence of Melanocortin receptor 5 (P41149 whole entry): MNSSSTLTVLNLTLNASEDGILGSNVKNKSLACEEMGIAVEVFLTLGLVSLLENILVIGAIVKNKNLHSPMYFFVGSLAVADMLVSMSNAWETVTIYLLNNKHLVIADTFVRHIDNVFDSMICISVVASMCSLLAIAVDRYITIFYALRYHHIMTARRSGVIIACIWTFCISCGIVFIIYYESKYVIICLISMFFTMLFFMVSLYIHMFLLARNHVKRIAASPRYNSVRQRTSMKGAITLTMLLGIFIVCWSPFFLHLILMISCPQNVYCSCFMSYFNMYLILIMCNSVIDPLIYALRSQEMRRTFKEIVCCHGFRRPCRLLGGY

[2] = system: melanocyte-stimulating hormone receptor (Rana pipiens); experiment: Maximum agonist response for frog skin melanocortin 1 receptor (MC1R); No activity up to 10^-5M
Melanocortin receptor 4 = Melanocortin receptor 4 (Mus musculus, UniProt P56450); experiment: Effective concentration for maximum agonist response towards mouse melanocortin 4 receptor (MC4R); No activity up to 10^-5 M; format: functional; method in brief: as §1
Sequence of Melanocortin receptor 4 (P56450 whole entry): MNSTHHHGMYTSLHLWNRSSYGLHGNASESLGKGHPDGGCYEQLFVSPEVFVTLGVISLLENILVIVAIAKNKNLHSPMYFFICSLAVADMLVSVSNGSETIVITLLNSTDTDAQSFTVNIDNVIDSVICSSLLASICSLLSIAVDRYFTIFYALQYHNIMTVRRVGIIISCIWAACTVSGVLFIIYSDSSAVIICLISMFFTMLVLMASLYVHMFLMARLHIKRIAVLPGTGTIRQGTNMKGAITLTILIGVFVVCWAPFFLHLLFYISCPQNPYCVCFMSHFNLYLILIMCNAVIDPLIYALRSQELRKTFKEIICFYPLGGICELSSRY

Measured: EC50

Sequence of Melanocortin receptor 3 (P32244 whole entry): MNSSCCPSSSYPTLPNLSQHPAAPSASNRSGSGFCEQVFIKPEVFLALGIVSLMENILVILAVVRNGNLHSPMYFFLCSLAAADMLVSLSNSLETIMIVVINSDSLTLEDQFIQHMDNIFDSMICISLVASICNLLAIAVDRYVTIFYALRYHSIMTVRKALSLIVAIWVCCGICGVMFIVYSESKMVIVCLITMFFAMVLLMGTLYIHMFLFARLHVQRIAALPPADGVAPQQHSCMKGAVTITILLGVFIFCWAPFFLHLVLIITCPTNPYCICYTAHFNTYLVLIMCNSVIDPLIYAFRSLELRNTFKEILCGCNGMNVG

C[C@H](O)[C@@H](NC(=O)[C@H]1CSSC[C@H](NC(=O)[C@@H](N)Cc2ccccc2)C(=O)N[C@@H](Cc2c[nH]cn2)C(=O)N2Cc3ccccc3C[C@H]2C(=O)N[C@@H](CCCN=C(N)N)C(=O)N[C@H](Cc2c[nH]c3ccccc23)C(=O)N1)C(N)=O
Not Active: all assays above
